Measurements gathered from unrelated publications.
Each line is one published result; the experiments were not run side by side.
Target: Protein kinase C epsilon type (PRKCE, Homo sapiens, UniProt Q02156)
Residues used in one study (Q02156 1-737): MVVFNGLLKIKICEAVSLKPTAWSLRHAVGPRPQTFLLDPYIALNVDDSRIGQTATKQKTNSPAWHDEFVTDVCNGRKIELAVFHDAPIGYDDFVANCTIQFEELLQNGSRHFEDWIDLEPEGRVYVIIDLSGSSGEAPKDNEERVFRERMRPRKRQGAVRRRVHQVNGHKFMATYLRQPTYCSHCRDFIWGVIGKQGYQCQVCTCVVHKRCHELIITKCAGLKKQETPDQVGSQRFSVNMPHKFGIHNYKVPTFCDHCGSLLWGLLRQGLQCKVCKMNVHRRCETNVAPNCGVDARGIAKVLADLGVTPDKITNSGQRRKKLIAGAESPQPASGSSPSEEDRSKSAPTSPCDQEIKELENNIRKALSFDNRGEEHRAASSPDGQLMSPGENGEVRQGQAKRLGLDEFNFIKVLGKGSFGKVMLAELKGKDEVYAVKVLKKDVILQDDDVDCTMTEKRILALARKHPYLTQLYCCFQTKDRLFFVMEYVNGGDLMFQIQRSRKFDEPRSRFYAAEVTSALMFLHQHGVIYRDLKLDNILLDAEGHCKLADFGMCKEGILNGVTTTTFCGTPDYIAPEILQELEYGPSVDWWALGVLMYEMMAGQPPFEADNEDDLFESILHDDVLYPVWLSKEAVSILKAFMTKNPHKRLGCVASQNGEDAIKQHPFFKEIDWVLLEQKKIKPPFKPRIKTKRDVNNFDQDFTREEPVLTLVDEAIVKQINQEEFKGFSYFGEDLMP

`O=C(c1ccc(Nc2nccc(-c3cc4ccccc4s3)n2)cc1)N1CCC(N2CCCC2)CC1` has a remaining binding of 68% (binding; competition with immobilised ligand; 1 µM).
`CSc1cccnc1N1CCN(Cc2nc3ccccc3[nH]2)CC1` has a remaining binding of 77% (cell-free assay; competition with immobilised ligand; 1 µM).
For `Nc1ncc2c(n1)-c1c([nH]c3ccc(C#CC4CC4)cc13)CCCC2`, the remaining binding was 98% (binding; competition with immobilised ligand; 1 µM).
`CN(c1ccnc(CNc2nc(Nc3ccc4c(c3)CC(=O)N4)ncc2C(F)(F)F)n1)S(C)(=O)=O` gave a remaining binding of 50% (cell-free assay; competition with immobilised ligand; 1 µM).
`Cc1cnn2ncc(-c3ccnc(N(C)C)n3)c2c1` gave a remaining binding of 100% (binding; 1 µM).
`CCS(=O)(=O)c1cc2cc(C[C@](O)(CC(C)(C)c3ccc(F)cc3C(N)=O)C(F)(F)F)[nH]c2cn1` gave a remaining binding of 96% (cell-free assay; competition with immobilised ligand; 1 µM).
For `O=C(NCC1CCOCC1)c1n[nH]cc1NC(=O)c1c(F)cccc1F`, the remaining binding was 87% (binding; competition with immobilised ligand; 1 µM).
For `N[C@H]1CCN(c2nccc(-c3cnn4ncccc34)n2)C1`, the remaining binding was 100% (binding; 1 µM).
The remaining binding of `C[C@@H](c1ccc(-n2cnc3c(N)ncnc32)cc1)N1CCc2nn(C)c(Cc3ccccc3)c2C1=O` is reported as 74% (binding; competition with immobilised ligand; 0.1 µM).
The remaining binding of `COCCOc1nc(-c2ccc(Cl)nc2)nc2c1CN(C(=O)c1ncn3ccccc13)CC2` is reported as 89% (cell-free assay; competition with immobilised ligand; 0.1 µM).
`O=C(c1ccc(Nc2ncc(Cl)c(-c3ccc(Cl)s3)n2)cc1)N1CCC(N2CCCC2)CC1` has a remaining binding of 45% (binding; competition with immobilised ligand; 1 µM).
`C=CC(=O)N1CCC(C(=O)NCC(=O)N2CCN(c3nc(-c4cnc(N)nc4C(F)F)nc(N4CCOCC4)n3)CC2)CC1` has a remaining binding of 79% (binding; competition with immobilised ligand; 1 µM).
With `COc1cnc(Nc2cccc(S(N)(=O)=O)c2)nc1N1CCN(c2ccccc2)C(=O)C1` the remaining binding was 100% (binding; competition with immobilised ligand; 1 µM).
For `C[C@H]1CCN(c2nccc(-c3cnn4ncccc34)n2)C1`, the remaining binding was 100% (binding; 1 µM).
With `C[C@@H]1CN(c2ccc3ncc(-c4ccc5[nH]nc(C6CC6)c5c4)n3n2)C[C@H](C)O1` the remaining binding was 86% (binding; competition with immobilised ligand; 50 nM).
`O=C(N[C@H]1CCCCC/C=C\C2C[C@@]2(C(=O)O)NC(=O)[C@@H]2C[C@@H](Oc3ccncc3)CN2C1=O)OC1CCCC1` (some centres unmarked) has a remaining binding of 100% (cell-free assay; competition with immobilised ligand; 1 µM).
The remaining binding of `F[C@@H]1CCN(c2nccc(-c3cnn4ncccc34)n2)C1` is reported as 88% (binding; 1 µM).
